From ChEMBL document CHEMBL4689842, “EUbOPEN Chemogenomics Library wave 1” (2021)
“And” between values parts separate entries of the source, which are not always exact repeats. Equal entries are not always repeated.

Test system: Fibroblast
Assay: Multiplex assay against human fibroblast
Assay type: toxicity, cell-based
Procedure, shortened: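 Compound was added to live cells that had been stained at seeding with Hoechst33342, BioTracker Green Microtubule Cytoskeleton Dye, MitoTracker Red and Annexin V Alexa Fluor 680, and imaging followed on a CQ1 microscope at 37°C and 5% CO2. CellPathfinder machine-learning gating divided cells into Hoechst high-intensity objects or normal cells, normal cells into healthy, pyknosed or fragmented nuclei, and pyknosed cells into mitotic or apoptotic. Tubulin, mitochondrial-mass and membrane-permeability phenotypes are per cents of healthy-nucleus cells.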

[1] = 12 h, 1 µM, compound concentration 1 uM, replicate 1
[2] = 12 h, 1 µM, compound concentration 1 uM, replicate 2
[3] = 12 h, 10 µM, compound concentration 10 uM, replicate 1
[4] = 12 h, 10 µM, compound concentration 10 uM, replicate 2
[5] = 24 h, 1 µM, compound concentration 1 uM, replicate 1
[6] = 24 h, 1 µM, compound concentration 1 uM, replicate 2
[7] = 24 h, 10 µM, compound concentration 10 uM, replicate 1
[8] = 24 h, 10 µM, compound concentration 10 uM, replicate 2
[9] = 48 h, 1 µM, compound concentration 1 uM, replicate 1
[10] = 48 h, 1 µM, compound concentration 1 uM, replicate 2
[11] = 48 h, 10 µM, compound concentration 10 uM, replicate 1
[12] = 48 h, 10 µM, compound concentration 10 uM, replicate 2

Nc1c(C(=O)NCc2ccc(C(=O)NCCCC3CCCCC3)cc2)cnn1-c1ccccc1 [SR-318]
Population Apoptotic (%) [1]: 63% and 53% and 61% | Population Fragmented Nuclei (%) [1]: 20% and 26% | Population Healthy Nuclei (%) [1]: 41% and 34% | Population Hoechst High Intensity Objects (%) [1]: 10% and 11% | Population Membrane Permeable-Phenotype (%) [1]: 34% and 21% and 18% | Population Mitochondria Different-Phenotype (%) [1]: 6% and 7% and 9% | Population Mitotic Cells (%) [1]: 36% and 46% and 38% | Population Normal (%) [1]: 89% and 88% | Population Pyknosed Nuclei (%) [1]: 38% and 44% | Population Tubulin-Different-Phenotype (%) [1]: 46% and 39% and 51% | Total Cell Count [1]: 128 and 123 and 142 | Population Fragmented Nuclei (%) [2]: 9% and 5% and 3% | Population Healthy Nuclei (%) [2]: 83% and 75% and 91% | Population Membrane Permeable-Phenotype (%) [2]: 6% and 5% | Population Mitochondria Different-Phenotype (%) [2]: 8% | Population Mitotic Cells (%) [2]: 50% and 87% and 100% | Population Normal (%) [2]: 95% and 73% and 96% | Population Tubulin-Different-Phenotype (%) [2]: 19% and 25% and 11% | Total Cell Count [2]: 63 and 91 and 118 | Population Apoptotic (%) [3]: 65% and 54% and 56% | Population Fragmented Nuclei (%) [3]: 20% and 24% and 14% | Population Healthy Nuclei (%) [3]: 29% and 33% and 37% | Population Hoechst High Intensity Objects (%) [3]: 8% and 10% and 20% | Population Mitochondria Different-Phenotype (%) [3]: 24% and 47% and 43% | Population Mitotic Cells (%) [3]: 34% and 45% and 43% | Population Normal (%) [3]: 91% and 89% and 79% | Population Pyknosed Nuclei (%) [3]: 50% and 42% and 47% | Population Tubulin-Different-Phenotype (%) [3]: 88% and 76% and 85% | Total Cell Count [3]: 94 and 140 and 136 | Population Apoptotic (%) [4]: 45% and 22% and 33% | Population Fragmented Nuclei (%) [4]: 17% and 15% and 12% | Population Healthy Nuclei (%) [4]: 69% and 58% and 72% | Population Mitochondria Different-Phenotype (%) [4]: 55% and 51% and 60% | Population Mitotic Cells (%) [4]: 54% and 77% and 66% | Population Normal (%) [4]: 92% and 98% | Population Pyknosed Nuclei (%) [4]: 13% and 25% and 15% | Population Tubulin-Different-Phenotype (%) [4]: 50% and 56% and 67% | Total Cell Count [4]: 71 and 90 and 91 | Population Apoptotic (%) [5]: 44% and 58% and 55% | Population Fragmented Nuclei (%) [5]: 17% and 19% and 22% | Population Healthy Nuclei (%) [5]: 46% and 43% and 44% | Population Hoechst High Intensity Objects (%) [5]: 8% and 6% and 10% | Population Membrane Permeable-Phenotype (%) [5]: 34% and 25% and 33% | Population Mitochondria Different-Phenotype (%) [5]: 6% and 4% and 12% | Population Mitotic Cells (%) [5]: 55% and 41% and 44% | Population Normal (%) [5]: 91% and 93% and 89% | Population Pyknosed Nuclei (%) [5]: 36% and 33% | Population Tubulin-Different-Phenotype (%) [5]: 44% and 31% and 60% | Total Cell Count [5]: 137 and 115 and 142 | Population Apoptotic (%) [6]: 25% | Population Fragmented Nuclei (%) [6]: 6% and 3% and 4% | Population Healthy Nuclei (%) [6]: 80% and 84% and 75% | Population Membrane Permeable-Phenotype (%) [6]: 8% and 5% | Population Mitochondria Different-Phenotype (%) [6]: 13% and 7% | Population Mitotic Cells (%) [6]: 75% | Population Normal (%) [6]: 94% and 97% and 77% | Population Pyknosed Nuclei (%) [6]: 13% and 11% and 19% | Population Tubulin-Different-Phenotype (%) [6]: 22% and 14% and 23% | Total Cell Count [6]: 67 and 130 and 97 | Population Apoptotic (%) [7]: 66% and 45% and 56% | Population Fragmented Nuclei (%) [7]: 15% and 18% and 29% | Population Healthy Nuclei (%) [7]: 43% and 47% and 39% | Population Hoechst High Intensity Objects (%) [7]: 16% and 12% and 11% | Population Mitochondria Different-Phenotype (%) [7]: 31% and 48% and 42% | Population Mitotic Cells (%) [7]: 33% and 54% and 43% | Population Normal (%) [7]: 83% and 87% and 88% | Population Pyknosed Nuclei (%) [7]: 40% and 33% and 30% | Population Tubulin-Different-Phenotype (%) [7]: 76% and 87% and 86% | Total Cell Count [7]: 105 and 118 and 143 | Population Apoptotic (%) [8]: 28% and 44% and 46% | Population Fragmented Nuclei (%) [8]: 13% and 17% and 14% | Population Healthy Nuclei (%) [8]: 65% and 62% and 66% | Population Membrane Permeable-Phenotype (%) [8]: 9% and 7% and 3% | Population Mitochondria Different-Phenotype (%) [8]: 58% and 57% and 66% | Population Mitotic Cells (%) [8]: 71% and 55% and 53% | Population Normal (%) [8]: 98% and 92% | Population Pyknosed Nuclei (%) [8]: 21% and 20% and 18% | Population Tubulin-Different-Phenotype (%) [8]: 41% and 30% and 61% | Total Cell Count [8]: 104 and 67 and 97 | Population Apoptotic (%) [9]: 73% and 50% and 47% | Population Fragmented Nuclei (%) [9]: 32% and 28% and 24% | Population Healthy Nuclei (%) [9]: 43% and 48% and 60% | Population Hoechst High Intensity Objects (%) [9]: 14% and 12% | Population Membrane Permeable-Phenotype (%) [9]: 22% and 21% and 16% | Population Mitochondria Different-Phenotype (%) [9]: 2% and 7% | Population Mitotic Cells (%) [9]: 26% and 50% and 52% | Population Normal (%) [9]: 85% and 87% | Population Pyknosed Nuclei (%) [9]: 24% and 22% and 15% | Population Tubulin-Different-Phenotype (%) [9]: 20% and 37% and 36% | Total Cell Count [9]: 109 and 153 and 141 | Population Apoptotic (%) [10]: 100% and 83% | Population Fragmented Nuclei (%) [10]: 22% and 27% and 14% | Population Healthy Nuclei (%) [10]: 73% and 71% and 81% | Population Hoechst High Intensity Objects (%) [10]: 16% and 13% and 11% | Population Membrane Permeable-Phenotype (%) [10]: 18% and 13% | Population Mitochondria Different-Phenotype (%) [10]: 5% and 4% | Population Mitotic Cells (%) [10]: 0% and 16% | Population Normal (%) [10]: 83% and 86% and 88% | Population Tubulin-Different-Phenotype (%) [10]: 28% and 40% and 26% | Total Cell Count [10]: 116 and 115 and 159 | Population Apoptotic (%) [11]: 71% and 75% and 64% | Population Fragmented Nuclei (%) [11]: 36% and 33% | Population Healthy Nuclei (%) [11]: 43% and 45% and 41% | Population Hoechst High Intensity Objects (%) [11]: 20% and 19% and 17% | Population Membrane Permeable-Phenotype (%) [11]: 12% and 4% and 3% | Population Mitochondria Different-Phenotype (%) [11]: 40% and 45% and 36% | Population Mitotic Cells (%) [11]: 28% and 25% and 35% | Population Normal (%) [11]: 79% and 80% and 82% | Population Pyknosed Nuclei (%) [11]: 19% and 21% and 25% | Population Tubulin-Different-Phenotype (%) [11]: 81% and 83% and 82% | Total Cell Count [11]: 92 and 116 and 150 | Population Fragmented Nuclei (%) [12]: 28% and 31% and 23% | Population Healthy Nuclei (%) [12]: 66% and 63% and 71% | Population Hoechst High Intensity Objects (%) [12]: 9% and 3% | Population Membrane Permeable-Phenotype (%) [12]: 9% and 6% | Population Mitochondria Different-Phenotype (%) [12]: 13% and 23% and 16% | Population Mitotic Cells (%) [12]: 83% and 50% and 85% | Population Normal (%) [12]: 90% and 96% | Population Pyknosed Nuclei (%) [12]: 5% and 4% | Population Tubulin-Different-Phenotype (%) [12]: 68% and 86% | Total Cell Count [12]: 121 and 148 and 157
